# High-throughput results (PubChem BioAssay)
# Most compounds without a hit are left out; they make up all but 2.7% or so of the library.
# RBBP9 inhibitor: human RBBP9 inhibitors, primary screen, biochemical, fluorescence polarization, FP-Rh probe, HTS | recombinant RBBP9 | 0.2% of 220,000 active | AID 1515, 2009 | inhibition, % at 7.94 µM;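 active means inhibition above the campaign mean of all tested compounds plus 3 SD, cut at about 14% in these data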
#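 Test system: recombinant human RBBP9. Quantity: 2.5 µM RBBP9 dispensing solution, before mixing. Detection: FP readout at 525/598 nm. Reagent: Serine-hydrolase probe FP-Rh, 375 nM pre-mixing. Measure: % inhibition. Control set: DMSO-treated enzyme wells and wells lacking RBBP9. Buffer or medium: Tris-NaCl-Pluronic buffer, pH 8.0. Times: preincubation 30 min plus labeling 45 min at 25 °C.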
# PAD4 FP inh: human PAD4 inhibitors, primary screen, biochemical, fluorescence polarization, 1536-well format; Protein-arginine deiminase type-4 (Homo sapiens), Q9UM07; recombinant PAD4, RCA probe fluorescence polarization; inhibition, % at 6.36 µM; 0.41% of 330,000 active;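 active means percent inhibition above a cutoff equal to the mean of all tested compounds plus 3 SD, cut at about 15% in these data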
# SIAE primary: human SIAE inhibitors, primary screen, biochemical, fluorescence polarization, FP-Rh probe, 1536-well HTS. SIAE FP-Rh probe binding. Sialate O-acetylesterase (Homo sapiens), Q9HAT2. 0.69% of 370,000 active. inhibition, % at 9.66 µM;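 active means inhibition above a cutoff: mean of compounds within the control limits plus 3 SD of those, cut at about 17% in these data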
# PRMT1 inh: PRMT1 methyltransferase inhibitors, primary screen, biochemical, fluorescence polarization; Protein arginine N-methyltransferase 1 (Homo sapiens), Q99873; recombinant PRMT1, activity-based probe fluorescence polarization; 1.3% of 370,000 active; inhibition, % at 2.79 µM;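 active means inhibition above about 21% made by adding two undisclosed values, limit read from the data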
# Target sequence (Q99873 whole entry, looked up): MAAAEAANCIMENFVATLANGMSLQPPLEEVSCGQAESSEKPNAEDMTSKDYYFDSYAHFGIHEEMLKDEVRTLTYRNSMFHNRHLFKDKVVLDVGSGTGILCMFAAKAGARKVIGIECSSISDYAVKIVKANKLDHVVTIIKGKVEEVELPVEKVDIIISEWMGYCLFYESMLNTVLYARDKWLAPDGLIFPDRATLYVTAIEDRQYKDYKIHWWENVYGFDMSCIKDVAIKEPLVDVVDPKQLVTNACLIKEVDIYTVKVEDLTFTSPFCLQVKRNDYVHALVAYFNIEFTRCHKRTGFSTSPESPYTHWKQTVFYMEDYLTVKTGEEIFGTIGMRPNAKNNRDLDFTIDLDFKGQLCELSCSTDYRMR
# GSTO1 inh: inhibitors of recombinant GSTO1, primary screen, counter-screen for RBBP9 inhibitor project, biochemical, fluorescence polarization. inhibition, % at 5.96 µM. AID 1974, 2009. 1.1% of 300,000 active. activity-based probe fluorescence polarization;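 active means inhibition above the campaign mean inhibition plus 3 SD, cut at about 35% in these data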
# Target sequence (P78417 whole entry, looked up): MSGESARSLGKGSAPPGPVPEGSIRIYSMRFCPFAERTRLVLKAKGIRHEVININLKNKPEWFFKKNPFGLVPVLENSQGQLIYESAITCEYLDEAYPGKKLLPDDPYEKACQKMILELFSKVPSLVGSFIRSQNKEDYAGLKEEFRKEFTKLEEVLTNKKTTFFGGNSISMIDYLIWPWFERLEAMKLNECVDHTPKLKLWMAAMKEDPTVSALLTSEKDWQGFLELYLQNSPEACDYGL
# PAD4 confirm: human PAD4 inhibitors, confirmation, biochemical, fluorescence polarization; shares compounds with PAD4 FP inh; recombinant PAD4, RCA probe fluorescence polarization; inhibition, % at 6.36 µM; 28% of 1,200 active; AID 488796, 2010;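 active means mean inhibition across replicates above the hit cutoff set by the earlier primary screen, cut at about 15% in these data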;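 further: inhibitors block active-site labeling by the probe so polarization falls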
# A number is an active result; n = inactive; x = not tested or not shown; ! = not confirmed by another sample.
SMILES,RBBP9 inhibitor,PAD4 FP inh,SIAE primary,PRMT1 inh,GSTO1 inh,PAD4 confirm
Oc1ccccc1CNc1cccc2cccnc12,n,35,n,n,n,n
CCOc1ccc(N)c(SSc2cc(OCC)ccc2N)c1,x,26,n,86,n,31
COCCCNc1nc2ccccc2nc1NS(=O)(=O)c1cccs1,n,16,n,n,n,n
Cc1ccc(C(=O)NC(=O)CSc2nncn2C)cc1,x,n,n,n,n,x
COC(=O)c1cc(NC(=O)CC2C(=O)NCCN2C(=O)c2ccccc2)cc(C(=O)OC)c1 (centres undefined),n,16,n,n,n,n
CCOC(=O)C1(Cc2ccccc2C)CCCN(Cc2cn(C)nc2C)C1 (centres undefined),n,n,n,n,n,x
COc1ccc(OC)c(C2NC(=O)c3sc(=S)n(-c4ccccc4)c3N2)c1 (centres undefined),n,22,n,n,n,35
CC1=NN(c2ccc(C)cc2C)C(=O)C1C(c1cccc(O)c1)C1C(=O)N(c2ccc(C)cc2C)N=C1C (centres undefined),n,40,n,n,55,n
O=[N+]([O-])c1ccc(C=Nc2ccccc2)cc1,x,x,n,n,x,x
Cc1ccc(C2=NN=C(NC(=O)CSc3nncn3C)SC2)cc1,n,67,n,94,n,62
O=c1[nH]nc(-c2ccc(OCc3ccc(Cl)cc3Cl)cc2)o1,x,89,n,n,n,n
COc1ccc2ccccc2c1/C=N/Nc1ccc(Cl)c(C(=O)O)c1,x,n,n,n,n,x
Cc1cccc2nc(CSc3nc4ccccc4[nH]3)cn12,n,n,n,n,n,x
Cn1ncc(Cl)c1C(=O)N1CCN(c2ccc(Cl)c(Cl)c2)CC1,x,n,n,n,n,x
COc1ccc(/C=N/Nc2nc(C)cc(-c3ccccc3)n2)cc1OC,x,n,n,n,n,x
Cc1cc(C)n2nc(C(=O)NNC(=O)c3ccccc3)nc2n1,n,n,n,n,n,x
O=C1OC(Nc2cc(Br)cc3cccnc23)c2ccccc21 (centres undefined),n,61,34,31,86,n
CC1CCN(C(=O)c2nc[nH]c2C(=O)OCCNC(=O)OC(C)(C)C)CC1,x,n,n,n,x,x
COc1ccc(S(=O)(=O)Nc2cc(Sc3ncn[nH]3)c(O)cc2C)cc1,x,n,n,n,x,x
CCC1C(=O)N=C(SCC(=O)Nc2ccc(S(N)(=O)=O)cc2)NC1=O (centres undefined),n,16,n,n,n,n
N#CC1=C(N)Oc2cc(N)ccc2C1c1ccc(Cl)cc1 (centres undefined),x,n,n,n,n,x
COc1ccc(/C=C(/NC(=O)c2ccc(Br)o2)C(=O)Nc2cccc(C(=O)O)c2)cc1,x,x,n,n,x,x
N#CCSc1nc(N)c(C#N)c(C2CCCCC2)c1C#N,n,n,n,n,n,x
O=C(NC(=S)NC1CC1)c1cccnc1,n,n,n,n,n,x
CCCCC(c1nc2ccccc2[nH]1)N(C(=O)c1ccccc1)c1ccccc1[N+](=O)[O-] (centres undefined),x,x,n,n,x,x
SMILES,RBBP9 inhibitor,PAD4 FP inh,SIAE primary,PRMT1 inh,GSTO1 inh,PAD4 confirm
O=C(CCNC(=O)c1ccccc1)Nc1ccc(Cl)c(S(=O)(=O)N2CCCCC2)c1,x,19,n,n,x,n
Cc1cc(Br)cc(C=Nc2ccc(N3CCOCC3)cc2)c1O,x,19,n,n,n,n
Cc1ccc(-c2nn(-c3ccccc3)cc2C=O)o1,n,17,n,n,n,n
CCCCn1c(N)c(N(CCOC)C(=O)c2cc(-c3ccco3)nc3ccccc23)c(=O)[nH]c1=O,x,n,n,n,n,x
N#CC(C#N)=C1NC2(CCCCC2)Cc2ccccc21,n,n,n,n,n,x
COc1ccc(C2CC(c3cccs3)=Nc3ccccc3S2)cc1 (centres undefined),n,21,n,83,n,n
CCOCCCNC(=O)CN1C(=O)CSc2ccccc21,n,n,n,n,n,x
O=C1CC(c2ccc(F)cc2)c2cc3c(cc2N1)CCC3 (centres undefined),n,16,n,n,n,n
CCN(C[C@H]1N[C@@](CC)(C(=O)OC)[C@H]2C(=O)N(C)C(=O)[C@@H]12)C(=O)Nc1ccc(OC)cc1,x,n,n,n,x,x
Cc1cc(-c2nnc(SCC(=O)Nc3ccc(F)c(F)c3)n2N)n[nH]1,x,52,n,n,n,n
N#Cc1ccc(CSc2nnc(-c3cccc(S(=O)(=O)N4CCCCC4)c3)o2)cc1,n,n,n,n,n,x
CCOc1ccc(CCNC(=O)Cn2cccc2C(=O)c2ccccc2C)cc1OCC,n,n,n,n,n,x
O=C(/C=C/c1ccccc1)C1=C(O)C(=O)N(CCO)C1c1ccccc1[N+](=O)[O-] (centres undefined),n,24,n,n,n,n
O=C1C(Br)=Cc2cccc3cccc1c23,n,91,n,n,n,62
C=CCC(CC=C)(NC(=O)c1ccccc1C)c1ccccc1,n,17,n,n,n,n
Cc1cccc2c1N(C(=O)CN1C(=O)c3ccccc3C1=O)C(C)(C)c1ssc(=S)c1-2,n,27,n,n,n,40
COc1ccc(NC(=S)NCc2ccc(S(N)(=O)=O)cc2)c(OC)c1,n,n,n,n,n,x
C=CCNC(=O)c1c(Cl)cccc1Cl,n,n,n,n,n,x
COCC(=O)N(Cc1nc2ccccc2c(=O)[nH]1)Cc1cccs1,n,n,n,n,n,x
O=C(O)CSCC(=O)Nc1ccc(-c2nc3ccccc3s2)cc1,n,30,n,36,n,31
c1cc2c(cc1C1=NNC(=NC3CC3)SC1)OCCO2,n,41,n,46,n,n
CCSc1nc2ccccc2[nH]1,n,17!,n,n,n,n
O=C(O)CC(SCC(=O)Nc1ccc(Cl)c(S(=O)(=O)N2CCOCC2)c1)C(=O)O (centres undefined),n,21,n,43,n,n
O=C(CC(Sc1n[nH]c(-c2ccccc2)n1)c1ccccc1)NCc1ccccc1 (centres undefined),n,n,n,n,n,x
CCOC(=O)Cc1nnc(NC(=O)CSc2nnc3c(n2)[nH]c2ccccc23)s1,n,22,n,n,n,n
SMILES,RBBP9 inhibitor,PAD4 FP inh,SIAE primary,PRMT1 inh,GSTO1 inh,PAD4 confirm
CCCN1CCC(NC(=S)Nc2ccc(C(=O)OCC)cc2)CC1,n,n,n,n,n,x
NC(=S)NNc1cccc2cccnc12,n,29,n,n,62,n
COc1ccc2ccccc2c1C1CC(=O)N2CN(C3CCCCC3)CSC2=C1C#N (centres undefined),n,n,n,n,n,x
Cc1noc(C)c1S(=O)(=O)N(C)C[C@H]1Oc2c(NS(=O)(=O)c3cn(C)cn3)cccc2C(=O)N([C@H](C)CO)C[C@@H]1C,x,37,n,n,x,n
COc1cc(Cl)c(NS(=O)(=O)c2ccc(-c3ccc(=O)[nH]n3)o2)c(OC)c1,x,n,n,n,n,x
CN(C)CCCNc1cc(O)c2ncccc2c1,x,16,n,n,x,n
COc1ccc(-c2c/c(=N\c3nc(-c4ccccc4)c(C)s3)c3ccccc3o2)cc1O,n,33,n,n,n,17
CCOC(=O)C1=C(CSc2nc(C)cc(C)c2C#N)OC(N)=C(C#N)C1c1ccccc1 (centres undefined),n,n,n,n,n,x
Cc1cc(C)c2c(c1)-c1c(ssc1=S)C(C)(C)N2C(=O)CN1C(=O)c2ccccc2C1=O,n,24,n,n,n,38
COc1ccc(-c2cc(=O)oc3c(C)c(OCc4nn[nH]n4)ccc23)cc1,n,n,n,n,n,x
